The text below walks through data of ChEMBL document CHEMBL5154934, “Structure-Guided Design of Potent Spirocyclic Inhibitors of Severe Acute Respiratory Syndrome Coronavirus-2 3C-like Protease” (J Med Chem, 2022).

The source made the active and inactive calls. No cut-off for these calls is given here. Some results are limits rather than exact numbers.

A short description of data set [1]: Cytotoxicity against african green monkey Vero E6 cells. The settings on record: chlorocebus sabaeus. Type of data set: toxicity, cell-based, Vero C1008.
Data set [2] in a line: Inhibition of MERS-CoV 3C-like protease incubated for 30 mins by FRET enzyme assay. Also on record: species or system Middle East respiratory syndrome-related coronavirus.
For data set [3], the target named is Replicase polyprotein 1ab (Severe acute respiratory syndrome coronavirus 2, UniProt P0DTD1). In words: Inhibition of N-terminal His6-tagged SARS-CoV2 Wuhan-Hu-1 3C-like protease […] expressed in Escherichia coli BL21 (DE3) cells using FAM-SAVLQ/SG-QXL520 as substrate by FRET enzyme assay. The gist of the method:
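Enzyme was full-length codon-optimized N-terminal His6 protease from pET-28a. It was preincubated with serial inhibitor dilutions, or DMSO, for 1 h at 37°C in 20 mM HEPES pH 8 with 200 mM NaCl, 0.4 mM EDTA, 60% glycerol and 6 mM DTT. FAM-SAVLQ/SG-QXL520 was then added and fluorescence (ex 480/em 520 nm) read after 1 h. Readings were background-subtracted. IC50 came from a variable-slope fit, mean ± SD of ≥3 replicates.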

Data set [4] has as its system SARS-CoV-2. In words: Antiviral activity against SARS-CoV-2 3C-like measured after 24 hrs. Type of data set: functional, organism-based. The settings on record: Severe acute respiratory syndrome coronavirus 2, 24 h.
In data set [5] the test system is SARS-CoV-2. Nature of the data set: Antiviral activity against N-terminal His6-tagged SARS-CoV-2 3C-like protease […] HEK293T cells measured after 24 hrs by cell based replicon assay. Type of data set: functional, organism-based. The settings on record: Severe acute respiratory syndrome coronavirus 2.
Data set [6] is described as follows: Safety index, ratio of CC50 for cytotoxicity against Vero E6 cells to EC50 for antiviral activity against SARS-CoV-2 Wuhan-Hu-1. Type of data set: toxicity, cell-based, Vero C1008. The settings on record: monkey, read-out: Ratio CC50/EC50.

The CC50 is the concentration at which the toxic effect on the cells reaches its halfway point. With `CC(C)C[C@H](NC(=O)OC1CC2(CCN(C#N)CC2)C1)C(=O)N[C@@H](C[C@H]1CCNC1=O)C(=O)C(O)S(=O)(=O)O` (stereo partly specified), in data set [1], the CC50 was greater than 100000 nM.
As to `CC(C)C[C@H](NC(=O)OC1CC2(CCN(C(=O)OC(C)(C)C)C2)C1)C(=O)N[C@@H](C[C@H]1CCNC1=O)C(=O)C(O)S(=O)(=O)O` (stereo partly specified), the CC50 in data set [1] was greater than 100000 nM.
With `CC(C)C[C@H](NC(=O)OC1CC2(C1)CN(C(=O)C(C)C)C2)C(=O)N[C@@H](C[C@H]1CCNC1=O)C(=O)C(O)S(=O)(=O)O` (stereo partly specified), the CC50 in data set [1] is greater than 100000 nM.
As usually defined, the IC50 is the concentration that inhibits the measured activity by half. On to `CC(C)C[C@H](NC(=O)OC1CC2(CCN(C#N)CC2)C1)C(=O)N[C@H](C=O)C[C@H]1CCNC1=O`, for which the IC50 in data set [2] turned out to be 560 nM; in data set [3] it was 320 nM. For the same compound, the CC50 in data set [1] is greater than 100000 nM.
With `CC(C)C[C@H](NC(=O)OCC1CN(C(=O)C2CC3CCC2C3)C1)C(=O)N[C@H](C=O)C[C@H]1CCNC1=O` (stereo partly specified), the IC50 in data set [2] was determined as 190 nM; in data set [3], 520 nM. In data set [1], this compound returned a CC50 greater than 100000 nM.
Regarding `CC(C)C[C@H](NC(=O)OC1CC2(C1)CN(C(=O)OC(C)(C)C)C2)C(=O)N[C@H](C=O)C[C@H]1CCNC1=O`, the IC50 was 1500 nM in data set [2] and 3300 nM in data set [3]. Besides, in data set [1], the CC50 is greater than 100000 nM.
Consider `CC(C)C[C@H](NC(=O)OC1CC2(C1)CN(S(C)(=O)=O)C2)C(=O)N[C@H](C=O)C[C@H]1CCNC1=O`, for which the IC50 in data set [2] worked out at 220 nM; in data set [3] it was 680 nM. This compound also showed a half-maximal cytotoxic concentration (CC50) in data set [1] greater than 100000 nM.
As for `CC(C)C[C@H](NC(=O)OC1(C)CN(C(=O)OC(C)(C)C)C1)C(=O)N[C@H](C=O)C[C@H]1CCNC1=O`, the IC50 turned out to be 3450 nM in data set [2] and 3650 nM in data set [3]. The CC50 in data set [1] was greater than 100000 nM.
In the case of `CC(C)C[C@H](NC(=O)OCC1CN(S(C)(=O)=O)C1)C(=O)N[C@@H](C[C@H]1CCNC1=O)C(=O)C(O)S(=O)(=O)O` (stereo partly specified), the CC50 in data set [1] was greater than 100000 nM.
Turning to `CC(C)C[C@H](NC(=O)OC1CC2(CCN(C(=O)Cc3ccccc3)CC2)C1)C(=O)N[C@H](C=O)C[C@H]1CCNC1=O`, the IC50 is 700 nM in data set [2] and 350 nM in data set [3]. Besides, in data set [1], the CC50 is greater than 100000 nM.
Regarding `[2H]C([2H])(OC(=O)N[C@@H](CC(C)C)C(=O)N[C@@H](C[C@H]1CCNC1=O)C(=O)C(O)S(=O)(=O)[O-])C1CN(C(=O)OC(C)(C)C)C1.[Na+]` (stereo partly specified), the CC50 in data set [1] was greater than 100000 nM.
As for `CC(C)C[C@H](NC(=O)OCC1CN(C(=O)Cc2ccccc2)C1)C(=O)N[C@H](C=O)C[C@H]1CCNC1=O`, the IC50 turned out to be 280 nM in data set [2] and 830 nM in data set [3]. This compound also displayed a CC50 in data set [1] greater than 100000 nM.
Consider `CC(C)C[C@H](NC(=O)OCC1CN(S(C)(=O)=O)C1)C(=O)N[C@H](C=O)C[C@H]1CCNC1=O`, for which the IC50 in data set [2] worked out at 1400 nM; in data set [3] it was 4950 nM. Besides, the CC50 in data set [1] was greater than 100000 nM.
In turn, `CC(C)C[C@H](NC(=O)OC1CC2(C1)CN(C(=O)Cc1ccccc1)C2)C(=O)N[C@@H](C[C@H]1CCNC1=O)C(=O)C(O)S(=O)(=O)O` (stereo partly specified) yielded a half-maximal cytotoxic concentration (CC50) in data set [1] greater than 100000 nM.
On to `CC(C)C[C@H](NC(=O)OC1CC2(C1)CN(C(=O)C(C)C)C2)C(=O)N[C@H](C=O)C[C@H]1CCNC1=O`, for which the IC50 in data set [2] was found to be 350 nM; in data set [3] it was 1150 nM. Also, the CC50 in data set [1] was greater than 100000 nM.
For `CC(C)C[C@H](NC(=O)OC1CC2(C1)CN(C(=O)Cc1ccccc1)C2)C(=O)N[C@H](C=O)C[C@H]1CCNC1=O`, in that order: 210 nM, 260 nM and greater than 100000 nM.
The EC50 is the concentration needed to bring the measured effect to its halfway point. In the case of `CC(C)C[C@H](NC(=O)OCC1CN(C(=O)OC(C)(C)C)C1)C(=O)N[C@H](C=O)C[C@H]1CCNC1=O`, the IC50 worked out at 490 nM in data set [2] and 410 nM in data set [3]. The compound also displayed a CC50 in data set [1] greater than 100000 nM. For the same compound, the EC50 with SARS-CoV-2 [4] amounted to 380 nM. In addition, the outcome with SARS-CoV-2 [5] was Active.
In data set [1], `CC(C)C[C@H](NC(=O)OCC1CN(C(=O)OC(C)(C)C)C1)C(=O)N[C@@H](C[C@H]1CCNC1=O)C(=O)C(O)S(=O)(=O)O` (stereo partly specified) returned a CC50 greater than 100000 nM. Moreover, the concentration giving a half-maximal response (EC50) with SARS-CoV-2 [4] amounted to 430 nM. In addition, the result in the data set on SARS-CoV-2 [5] was Active.
In turn, `CC(C)C[C@H](NC(=O)OC1CC2(C1)CN(C(=O)OC(C)(C)C)C2)C(=O)N[C@@H](C[C@H]1CCNC1=O)C(=O)C(O)S(=O)(=O)O` (stereo partly specified) registered a CC50 in data set [1] greater than 100000 nM.
`CC(C)C[C@H](NC(=O)OC1CCC2(C1)CN(C(=O)OC(C)(C)C)C2)C(=O)N[C@H](C=O)C[C@H]1CCNC1=O` (stereo partly specified): the IC50 in data set [2] was found to be 1010 nM; in data set [3], 1250 nM. In data set [1], the CC50 is greater than 100000 nM.
In turn, `CC(C)C[C@H](NC(=O)OCC1CN(C(=O)Cc2ccccc2)C1)C(=O)N[C@@H](C[C@H]1CCNC1=O)C(=O)C(O)S(=O)(=O)O` (stereo partly specified) had a CC50 in data set [1] greater than 100000 nM.
As to `CC(C)C[C@H](NC(=O)OC1(C)CN(C(=O)OC(C)(C)C)C1)C(=O)N[C@@H](C[C@H]1CCNC1=O)C(=O)C(O)S(=O)(=O)O` (stereo partly specified), in data set [1], the CC50 was greater than 100000 nM.
As to `CC(C)C[C@H](NC(=O)OCC1CN(C(=O)C2CC3CCC2C3)C1)C(=O)N[C@@H](C[C@H]1CCNC1=O)C(=O)C(O)S(=O)(=O)O` (stereo partly specified), in data set [1], the CC50 is greater than 100000 nM.
As to `CC(C)C[C@H](NC(=O)OC1CC2(CCN(S(C)(=O)=O)CC2)C1)C(=O)N[C@H](C=O)C[C@H]1CCNC1=O`, the IC50 in data set [2] came to 370 nM; in data set [3], 240 nM. In data set [1], this compound came in with a CC50 greater than 100000 nM.
The compound `CC(C)C[C@H](NC(=O)OC1CC2(CCN(C(=O)C(C)C)CC2)C1)C(=O)N[C@@H](C[C@H]1CCNC1=O)C(=O)C(O)S(=O)(=O)O` (stereo partly specified) displayed a CC50 in data set [1] greater than 100000 nM.
For `CC(C)C[C@H](NC(=O)OC1CC2(CCN(C(=O)OC(C)(C)C)CC2)C1)C(=O)N[C@@H](C[C@H]1CCNC1=O)C(=O)C(O)S(=O)(=O)O` (stereo partly specified), the CC50 in data set [1] is greater than 100000 nM. Besides, in data set [6], the selectivity ratio was 1250. The response with SARS-CoV-2 [4] was half-maximal at 80 nM (EC50). Further, the outcome in the data set with SARS-CoV-2 [5] was Active.
For `CC(C)C[C@H](NC(=O)OC1CC2(CCN(C(=O)OC(C)(C)C)C2)C1)C(=O)N[C@H](C=O)C[C@H]1CCNC1=O` (stereo partly specified), half-maximal inhibition in data set [2] (IC50) was put at 700 nM. In data set [1], this compound registered a CC50 greater than 100000 nM.
Turning to `CC(C)C[C@H](NC(=O)OC1CN(C(=O)OC(C)(C)C)C1)C(=O)N[C@H](C=O)C[C@H]1CCNC1=O`, the IC50 amounted to 1650 nM in data set [2] and 2500 nM in data set [3]. For the same compound, in data set [1], the CC50 was greater than 100000 nM.
For `CC(C)C[C@H](NC(=O)OC1CC2(CCN(C(=O)C(C)C)CC2)C1)C(=O)N[C@H](C=O)C[C@H]1CCNC1=O`, in that order: 650 nM, 380 nM and greater than 100000 nM.
In data set [1], `CC(C)C[C@H](NC(=O)OC1CCC2(C1)CN(C(=O)OC(C)(C)C)C2)C(=O)N[C@@H](C[C@H]1CCNC1=O)C(=O)C(O)S(=O)(=O)O` (stereo partly specified) returned a CC50 greater than 100000 nM.
`CC(C)C[C@H](NC(=O)OC1CC2(CCN(C(=O)Cc3ccccc3)CC2)C1)C(=O)N[C@@H](C[C@H]1CCNC1=O)C(=O)C(O)S(=O)(=O)O` (stereo partly specified) displayed a CC50 in data set [1] greater than 100000 nM.
On to `[2H]C([2H])(OC(=O)N[C@@H](CC(C)C)C(=O)N[C@H](C=O)C[C@H]1CCNC1=O)C1CN(C(=O)OC(C)(C)C)C1`, for which the values for the IC50 in data set [2] and in data set [3] were 350 nM and 330 nM, respectively. Further, the CC50 in data set [1] is greater than 100000 nM.
Compound `CC(C)C[C@H](NC(=O)OC1CC2(C1)CN(S(C)(=O)=O)C2)C(=O)N[C@@H](C[C@H]1CCNC1=O)C(=O)C(O)S(=O)(=O)O` (stereo partly specified) displayed a cytotoxic concentration (CC50) in data set [1] greater than 100000 nM.
Consider `CC(C)C[C@H](NC(=O)OC1CC2(CCN(C(=O)OC(C)(C)C)CC2)C1)C(=O)N[C@H](C=O)C[C@H]1CCNC1=O`, for which the half-inhibitory concentration (IC50) in data set [2] amounted to 1200 nM; in data set [3] it was 360 nM. The cytotoxic concentration (CC50) in data set [1] was greater than 100000 nM. Besides, the selectivity ratio in data set [6] was 1250. Moreover, the EC50 in the data set on SARS-CoV-2 [4] came out at 90 nM. Also, the outcome with SARS-CoV-2 [5] was Active.
In the case of `CC(C)C[C@H](NC(=O)OC1CC2(CCN(S(C)(=O)=O)CC2)C1)C(=O)N[C@@H](C[C@H]1CCNC1=O)C(=O)C(O)S(=O)(=O)O` (stereo partly specified), in data set [1], the CC50 is greater than 100000 nM.
Same read-out and setting: in the case of `CC(C)C[C@H](NC(=O)OC1CN(C(=O)OC(C)(C)C)C1)C(=O)N[C@@H](C[C@H]1CCNC1=O)C(=O)C(O)S(=O)(=O)O` (stereo partly specified) it was greater than 100000 nM.
